Measurements reported in ChEMBL document CHEMBL1131139, “Synthesis and antibacterial activity of ketolides (6-O-methyl-3-oxoerythromycin derivatives): a new class of antibacterials highly potent against macrolide-resistant and -susceptible respiratory pathogens” (1998).
Converted amounts (≈) assume the structure as drawn.

Assays:
Assay type in all cases: functional
Staphylococcus aureus [1] = assay: In vitro inhibitory activity against Staphylococcus aureus (EryRi 011GO25i)
Summary of the method: (§1)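 Two-fold agar dilution on Mueller-Hinton agar (pH 7.4). Inoculum from overnight plate cultures suspended in Mueller-Hinton broth, adjusted to 10^9 CFU/mL, diluted 1:200 and spotted by multipoint inoculator at about 10^4 CFU/spot. Plates incubated 37 °C for 20 h. MIC taken as lowest concentration with no visible growth.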

Streptococcus pyogenes = assay: In vitro inhibitory activity against Streptococcus pyogenes (02A1UC1); summary of the method: as §1
Staphylococcus aureus [2] = assay: In vitro inhibitory activity against Staphylococcus aureus (EryRc 011CB20); summary of the method: as §1
Streptococcus pneumoniae [3] = assay: In vitro inhibitory activity against Streptococcus pneumoniae (EryRi 030SJ5i); summary of the method: as §1
Haemophilus influenzae [4] = assay: In vitro inhibitory activity against Haemophilus influenzae (351CB12); summary of the method: as §1
Streptococcus pneumoniae [5] = assay: In vitro inhibitory activity against Streptococcus pneumoniae (032UC1); summary of the method: as §1
Streptococcus pneumoniae [6] = assay: In vitro inhibitory activity against Streptococcus pneumoniae (EryRc 030SJ1); summary of the method: as §1
Escherichia coli = assay: In vitro inhibitory activity against Escherichia coli (250 UC5); summary of the method: as §1
Staphylococcus aureus [7] = assay: In vitro inhibitory activity against Staphylococcus aureus (011UC4); summary of the method: as §1
[8] = system: Staphylococcus epidermidis; assay: In vitro inhibitory activity against Staphylococcus epidermidis (EryRi 012GO11i); summary of the method: as §1
Haemophilus influenzae [9] = assay: In vitro inhibitory activity against Haemophilus influenzae (351HT3); summary of the method: as §1

| MIC (Staphylococcus aureus [1]) | MIC (Streptococcus pyogenes) | MIC (Staphylococcus aureus [2]) | MIC (Streptococcus pneumoniae [3]) | MIC (Haemophilus influenzae [4]) | MIC (Streptococcus pneumoniae [5]) | MIC (Streptococcus pneumoniae [6]) | MIC (Escherichia coli) | MIC (Staphylococcus aureus [7]) | MIC [8] | MIC (Haemophilus influenzae [9]) | Structure (SMILES) |
| --- | --- | --- | --- | --- | --- | --- | --- | --- | --- | --- | --- |
| 0.6 µg/mL (≈ 0.77 µM) | 0.02 µg/mL (≈ 0.0257 µM) | 10 µg/mL (≈ 12.8 µM) | 0.08 µg/mL (≈ 0.103 µM) | 1.2 µg/mL (≈ 1.54 µM) | 0.02 µg/mL (≈ 0.0257 µM) | 2.5 µg/mL (≈ 3.21 µM) | 40 µg/mL (≈ 51.3 µM) | 0.04 µg/mL (≈ 0.0513 µM) | 0.15 µg/mL (≈ 0.192 µM) | 1.2 µg/mL (≈ 1.54 µM) | CC[C@H]1OC(=O)[C@H](C)C(=O)[C@H](C)[C@@H](O[C@@H]2O[C@H](C)C[C@H](N(C)C)[C@H]2O)[C@](C)(OC)C[C@@H](C)C(=O)[C@H](C)[C@H]2N(CCCCc3cccc(Cl)c3)C(=O)O[C@]12C |
| 2.5 µg/mL (≈ 3.5 µM) | 0.15 µg/mL (≈ 0.21 µM) | 40 µg/mL (≈ 56 µM) | 40 µg/mL (≈ 56 µM) | 20 µg/mL (≈ 28 µM) | 10 µg/mL (≈ 14 µM) | 20 µg/mL (≈ 28 µM) | 40 µg/mL (≈ 56 µM) | 0.6 µg/mL (≈ 0.84 µM) | 0.6 µg/mL (≈ 0.84 µM) | 40 µg/mL (≈ 56 µM) | CC[C@H]1OC(=O)[C@H](C)C(=O)[C@H](C)[C@@H](O[C@@H]2O[C@H](C)C[C@H](N(C)C)[C@H]2O)[C@](C)(OC)C[C@@H](C)/C(=N\OCCN2CCCCC2)[C@H](C)[C@@H](O)[C@]1(C)O |
| 20 µg/mL (≈ 22.1 µM) | 0.04 µg/mL (≈ 0.0442 µM) | 20 µg/mL (≈ 22.1 µM) | 1.2 µg/mL (≈ 1.33 µM) | 2.5 µg/mL (≈ 2.76 µM) | 0.02 µg/mL (≈ 0.0221 µM) | 10 µg/mL (≈ 11 µM) | 40 µg/mL (≈ 44.2 µM) | 0.3 µg/mL (≈ 0.331 µM) | 40 µg/mL (≈ 44.2 µM) | 2.5 µg/mL (≈ 2.76 µM) | CC[C@H]1OC(=O)[C@H](C)[C@@H](O[C@H]2C[C@@](C)(OC)[C@@H](O)[C@H](C)O2)[C@H](C)[C@@H](O[C@@H]2O[C@H](C)C[C@H](N(C)C)[C@H]2O)[C@](C)(OC)C[C@@H](C)C(=O)[C@H](C)[C@H]2N(CCCCc3ccccc3)C(=O)O[C@]12C |
| 5 µg/mL (≈ 7.64 µM) | 0.15 µg/mL (≈ 0.229 µM) | 40 µg/mL (≈ 61.1 µM) | 40 µg/mL (≈ 61.1 µM) | 40 µg/mL (≈ 61.1 µM) | 0.04 µg/mL (≈ 0.0611 µM) | 40 µg/mL (≈ 61.1 µM) | 40 µg/mL (≈ 61.1 µM) | 1.2 µg/mL (≈ 1.83 µM) | 40 µg/mL (≈ 61.1 µM) | 40 µg/mL (≈ 61.1 µM) | CCCN1C(=O)O[C@]2(C)[C@@H](CC)OC(=O)[C@H](C)C(=O)[C@H](C)[C@@H](O[C@@H]3O[C@H](C)C[C@H](N(C)C)[C@H]3O)[C@](C)(OC)C[C@@H](C)C(=O)[C@H](C)[C@@H]12 |
| 0.08 µg/mL (≈ 0.0967 µM) | 0.02 µg/mL (≈ 0.0242 µM) | 40 µg/mL (≈ 48.4 µM) | 0.02 µg/mL (≈ 0.0242 µM) | 2.5 µg/mL (≈ 3.02 µM) | 0.02 µg/mL (≈ 0.0242 µM) | 0.08 µg/mL (≈ 0.0967 µM) | 40 µg/mL (≈ 48.4 µM) | 0.04 µg/mL (≈ 0.0484 µM) | 0.08 µg/mL (≈ 0.0967 µM) | 1.2 µg/mL (≈ 1.45 µM) | CC[C@H]1OC(=O)[C@H](C)C(=O)[C@H](C)[C@@H](O[C@@H]2O[C@H](C)C[C@H](N(C)C)[C@H]2O)[C@](C)(OC)C[C@@H](C)C(=O)[C@H](C)[C@H]2N(NCCCc3ccnc4ccc(OC)cc34)C(=O)O[C@]12C |
| 0.15 µg/mL (≈ 0.201 µM) | 0.02 µg/mL (≈ 0.0268 µM) | 40 µg/mL (≈ 53.6 µM) | 0.15 µg/mL (≈ 0.201 µM) | 1.2 µg/mL (≈ 1.61 µM) | 0.02 µg/mL (≈ 0.0268 µM) | 5 µg/mL (≈ 6.7 µM) | 40 µg/mL (≈ 53.6 µM) | 0.08 µg/mL (≈ 0.107 µM) | 0.15 µg/mL (≈ 0.201 µM) | 1.2 µg/mL (≈ 1.61 µM) | CC[C@H]1OC(=O)[C@H](C)C(=O)[C@H](C)[C@@H](O[C@@H]2O[C@H](C)C[C@H](N(C)C)[C@H]2O)[C@](C)(OC)C[C@@H](C)C(=O)[C@H](C)[C@H]2N(NCCCc3ccccc3)C(=O)O[C@]12C |
| 0.15 µg/mL (≈ 0.181 µM) | 0.02 µg/mL (≈ 0.0242 µM) | 40 µg/mL (≈ 48.4 µM) | 0.15 µg/mL (≈ 0.181 µM) | 1.2 µg/mL (≈ 1.45 µM) | 0.02 µg/mL (≈ 0.0242 µM) | 2.5 µg/mL (≈ 3.02 µM) | 40 µg/mL (≈ 48.4 µM) | 0.04 µg/mL (≈ 0.0484 µM) | 0.15 µg/mL (≈ 0.181 µM) | 0.6 µg/mL (≈ 0.725 µM) | CC[C@H]1OC(=O)[C@H](C)C(=O)[C@H](C)[C@@H](O[C@@H]2O[C@H](C)C[C@H](N(C)C)[C@H]2O)[C@](C)(OC)C[C@@H](C)C(=O)[C@@H](C)[C@H]2N(NCCCc3ccnc4c(OC)cccc34)C(=O)O[C@]12C |
| 5 µg/mL (≈ 7.29 µM) | 0.3 µg/mL (≈ 0.437 µM) | 40 µg/mL (≈ 58.3 µM) | 0.08 µg/mL (≈ 0.117 µM) | 2.5 µg/mL (≈ 3.64 µM) | 0.3 µg/mL (≈ 0.437 µM) | 40 µg/mL (≈ 58.3 µM) | 40 µg/mL (≈ 58.3 µM) | 1.2 µg/mL (≈ 1.75 µM) | 2.5 µg/mL (≈ 3.64 µM) | 20 µg/mL (≈ 29.2 µM) | CC[C@H]1OC(=O)[C@H](C)C(=O)[C@H](C)[C@@H](O[C@@H]2O[C@H](C)C[C@H](N(C)C)[C@H]2O)[C@](C)(OC)C[C@@H](C)/C(=N\O[C@H]2CCCNC2)[C@H](C)[C@@H](O)[C@]1(C)O |
| 0.08 µg/mL (≈ 0.107 µM) | 0.02 µg/mL (≈ 0.0268 µM) | 40 µg/mL (≈ 53.6 µM) | 0.3 µg/mL (≈ 0.402 µM) | 0.6 µg/mL (≈ 0.803 µM) | 0.02 µg/mL (≈ 0.0268 µM) | 5 µg/mL (≈ 6.69 µM) | 40 µg/mL (≈ 53.6 µM) | 0.04 µg/mL (≈ 0.0536 µM) | 0.15 µg/mL (≈ 0.201 µM) | 1.2 µg/mL (≈ 1.61 µM) | CC[C@H]1OC(=O)[C@H](C)C(=O)[C@H](C)[C@@H](O[C@@H]2O[C@H](C)C[C@H](N(C)C)[C@H]2O)[C@](C)(OC)C[C@@H](C)C(=O)[C@H](C)[C@H]2N(CCOCc3ccccc3)C(=O)O[C@]12C |
| 2.5 µg/mL (≈ 3.09 µM) | 0.04 µg/mL (≈ 0.0494 µM) | 40 µg/mL (≈ 49.4 µM) | 0.15 µg/mL (≈ 0.185 µM) | 1.2 µg/mL (≈ 1.48 µM) | 0.02 µg/mL (≈ 0.0247 µM) | 0.6 µg/mL (≈ 0.741 µM) | 40 µg/mL (≈ 49.4 µM) | 0.15 µg/mL (≈ 0.185 µM) | 5 µg/mL (≈ 6.17 µM) | 5 µg/mL (≈ 6.17 µM) | CC[C@H]1OC(=O)[C@H](C)C(=O)[C@H](C)[C@@H](O[C@@H]2O[C@H](C)C[C@H](N(C)C)[C@H]2O)[C@](C)(OC)C[C@@H](C)/C(=N\OC2CCCN(CCCC3CCCCC3)C2)[C@H](C)[C@@H](O)[C@]1(C)O (some centres undefined) |
| 0.6 µg/mL (≈ 0.979 µM) | 0.04 µg/mL (≈ 0.0653 µM) | 40 µg/mL (≈ 65.3 µM) | 2.5 µg/mL (≈ 4.08 µM) | 5 µg/mL (≈ 8.16 µM) | 0.02 µg/mL (≈ 0.0326 µM) | 5 µg/mL (≈ 8.16 µM) | 40 µg/mL (≈ 65.3 µM) | 0.6 µg/mL (≈ 0.979 µM) | 10 µg/mL (≈ 16.3 µM) | 5 µg/mL (≈ 8.16 µM) | CC[C@H]1OC(=O)[C@H](C)C(=O)[C@H](C)[C@@H](O[C@@H]2O[C@H](C)C[C@H](N(C)C)[C@H]2O)[C@](C)(OC)C[C@@H](C)C(=O)[C@H](C)[C@H]2NC(=O)O[C@@]21C |
| 0.08 µg/mL (≈ 0.0968 µM) | 0.02 µg/mL (≈ 0.0242 µM) | 40 µg/mL (≈ 48.4 µM) | 0.02 µg/mL (≈ 0.0242 µM) | 1.2 µg/mL (≈ 1.45 µM) | 0.02 µg/mL (≈ 0.0242 µM) | 0.6 µg/mL (≈ 0.726 µM) | 40 µg/mL (≈ 48.4 µM) | 0.08 µg/mL (≈ 0.0968 µM) | 0.04 µg/mL (≈ 0.0484 µM) | 1.2 µg/mL (≈ 1.45 µM) | CC[C@H]1OC(=O)[C@H](C)C(=O)[C@H](C)[C@@H](O[C@@H]2O[C@H](C)C[C@H](N(C)C)[C@H]2O)[C@](C)(OC)C[C@@H](C)C(=O)[C@H](C)[C@H]2N(CCCCc3ccnc4ccc(OC)cc34)C(=O)O[C@]12C |
| 1.2 µg/mL (≈ 1.99 µM) | 0.15 µg/mL (≈ 0.249 µM) | 40 µg/mL (≈ 66.4 µM) | 40 µg/mL (≈ 66.4 µM) | 1.2 µg/mL (≈ 1.99 µM) | 0.08 µg/mL (≈ 0.133 µM) | 40 µg/mL (≈ 66.4 µM) | 40 µg/mL (≈ 66.4 µM) | 0.3 µg/mL (≈ 0.498 µM) | 0.6 µg/mL (≈ 0.995 µM) | 20 µg/mL (≈ 33.2 µM) | CC[C@H]1OC(=O)[C@H](C)C(=O)[C@H](C)[C@@H](O[C@@H]2O[C@H](C)C[C@H](N(C)C)[C@H]2O)[C@](C)(OC)C[C@@H](C)/C(=N\O)[C@H](C)[C@@H](O)[C@]1(C)O |
| 0.6 µg/mL (≈ 0.804 µM) | 0.04 µg/mL (≈ 0.0536 µM) | 40 µg/mL (≈ 53.6 µM) | 0.6 µg/mL (≈ 0.804 µM) | 1.2 µg/mL (≈ 1.61 µM) | 0.02 µg/mL (≈ 0.0268 µM) | 40 µg/mL (≈ 53.6 µM) | 40 µg/mL (≈ 53.6 µM) | 0.08 µg/mL (≈ 0.107 µM) | 0.3 µg/mL (≈ 0.402 µM) | 2.5 µg/mL (≈ 3.35 µM) | CC[C@H]1OC(=O)[C@H](C)C(=O)[C@H](C)[C@@H](O[C@@H]2O[C@H](C)C[C@H](N(C)C)[C@H]2O)[C@](C)(OC)C[C@@H](C)C(=O)[C@H](C)[C@H]2N(CCCNc3ccccc3)C(=O)O[C@]12C |
